Screening results from PubChem.
Rows were chosen to be rich in hits. Some 2% of all compounds tested hit in one or more screens of this group.
SR-BI HDL uptake = inhibitors of SR-BI mediated HDL lipid uptake, primary screen, ldlA[mSR-BI] cells, fluorescence, single point; Scavenger receptor class B member 1 (Mus musculus), Q61009; ldlA[mSR-BI] CHO cells, DiI-HDL uptake fluorescence, 3 h; inhibition, % at 12.5 µM; 320,000 tested, 0.96% active; AID 488896, 2010;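 active = mean replicate inhibition of at least 70% and a set share of replicates each scoring 70 or more; inconclusive = meets just one of the two criteria; inactive = fails both criteria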
Target sequence (Q61009 whole entry, looked up): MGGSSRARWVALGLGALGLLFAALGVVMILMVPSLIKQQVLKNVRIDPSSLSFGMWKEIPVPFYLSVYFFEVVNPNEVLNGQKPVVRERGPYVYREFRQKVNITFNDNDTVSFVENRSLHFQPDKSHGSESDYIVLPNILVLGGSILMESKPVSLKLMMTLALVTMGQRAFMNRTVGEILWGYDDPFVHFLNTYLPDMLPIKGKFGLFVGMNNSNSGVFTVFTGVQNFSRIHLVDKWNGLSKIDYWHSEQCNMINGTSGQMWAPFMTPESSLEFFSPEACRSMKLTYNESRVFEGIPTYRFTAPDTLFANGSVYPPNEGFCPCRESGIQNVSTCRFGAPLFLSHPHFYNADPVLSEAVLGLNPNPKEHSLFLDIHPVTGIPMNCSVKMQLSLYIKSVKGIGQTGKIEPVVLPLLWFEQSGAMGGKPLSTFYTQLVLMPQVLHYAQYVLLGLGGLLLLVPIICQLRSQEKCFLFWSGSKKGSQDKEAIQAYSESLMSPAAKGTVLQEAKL
dFosB act-1 = activators of delta FosB homodimer, primary screen, biochemical, fluorescence polarization, TAMRA-CDK5 oligo, single point. purified delta FosB; percent of positive-control signal above neutral wells. Protein FosB (Mus musculus), P13346. 340,000 tested, 0.99% active. AID 493131, 2011. activation, % at 25 µM;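 active = mean activation above about 17%, with every replicate also reaching it, limit read from the data, passing the limit was not always enough; inconclusive = only one of the two conditions met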
CDK5 inh = inhibitors of human CDK5/p35 kinase, primary screen, biochemical, single concentration; inhibition, % at 10 µM; Recombinant CDK5/p35, ADP-Glo luminescence, 60 min; 330,000 tested, 0.01% active; Cyclin-dependent kinase 5 (Homo sapiens) + Cyclin-dependent kinase 5 activator 1 (Homo …;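 active = highest replicate inhibition of at least 50% and at least 75% of replicates reaching 50%; inconclusive = only one of the two criteria met; inactive = both criteria failed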
SR-BI DiI-HDL act = activators of SR-BI mediated DiI-HDL uptake, primary screen, ldlA[mSR-BI] CHO cells, DiI fluorescence | 3 h; 100 = double the neutral-control signal | AID 504775, 2011 | activation, % at 12.5 µM | 320,000 tested, 0.096% active;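 active = mean replicate activation of at least 60% and every replicate at or above 60%; inconclusive = mean or all-replicate condition met, but not both; inactive = mean below 60% and not all replicates reaching 60%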
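Test system: SR-BI-overexpressing, LDLR-lacking CHO cells; Also added: labelled HDL, 10 µg/mL; Measured by: bottom-read cell fluorescence after medium removal, ex 550/em 595 nm; Timing: 3 h uptake period with compound, 37 °C; Buffer or medium: F12, 0.5% BSA, 25 mM HEPES; Doses: single compound concentration, delivered by pin transfer.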
dFosB act-2 = activators of mouse delta FosB DNA binding, confirmation, biochemical, fluorescence polarization, TAMRA-CDK5 oligo, cherry-picked samples | shares compounds with dFosB act-1 | purified delta FosB; normalised: neutral wells 0, positive control 100 | activation, % at 24.9 µM | 2,400 tested, under 10 active;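 active = highest replicate activation at or above 34% and every replicate reaching that threshold; inconclusive = meets only one of the two criteria; inactive = meets neither criterion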;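 also: higher polarization means more probe DNA bound by delta FosB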
Numbers stand for hits; . = inactive; ? = inconclusive; / = not tested or not shown.

SMILES	SR-BI HDL uptake	dFosB act-1	CDK5 inh	SR-BI DiI-HDL act	dFosB act-2
CC(NC(=O)CCSCc1ccccc1F)c1ccccc1 (stereo not drawn)	.	.	.	.	/
O=C(Nc1cccc(-c2cn3ccccc3n2)c1)c1cc2ccccc2oc1=O	.	60.9	.	.	.
Cc1ccc(-n2c(-c3ccc(Br)cc3)c[n+]3c2CCc2ccc4cccnc4c2-3)cc1	.	26	.	.	?
C=CCOc1cccc(C2/C(=C(\O)c3ccc4c(c3)OCCO4)C(=O)C(=O)N2CCN2CCOCC2)c1 (stereo not drawn)	.	.	.	.	/
CCc1nn(CCCC(=O)NCc2ccco2)c(=O)c2cc3occc3n12	.	.	.	.	/
O=C(N/N=C/c1ccncc1)c1ccc(COc2cccc3cccnc23)cc1	?	.	.	.	/
O=C(Cc1cccc2ccccc12)N/N=C/c1ccc(OC(=O)/C=C/c2ccco2)cc1	.	18	.	.	.
CCOc1ccc(N(C(C)C(=O)Nc2cccnc2)S(C)(=O)=O)cc1 (stereo not drawn)	.	.	.	.	/
COc1ccc(/C=N/NC(=O)C2c3ccccc3-c3ccccc32)cc1	.	22	.	.	.
COc1cc2c(cc1NC(=O)C(C)NCc1ccccc1)oc1ccccc12 (stereo not drawn)	.	.	.	.	/
CCOc1ccc(CNC(=O)Cn2c(=O)c3cccn3c3ccccc32)cc1	.	41.3	.	.	.
O=C(O)COc1ccccc1/C=N/NC(=O)c1cc(-c2ccccc2)nc2ccccc12	/	.	.	/	/
CN(C)S(=O)(=O)c1ccc2oc(SCC(=O)c3c(N)n(C4CC4)c(=O)[nH]c3=O)nc2c1	.	20	.	.	.
Cc1sc2ncn(-c3ccccc3)c(=O)c2c1C	.	.	.	.	/
CCOc1cc(/C=N\Nc2nc(Nc3ccccc3)nc(N3CCOCC3)n2)ccc1OC(=O)c1ccco1	.	47.6	.	.	.
COc1ccc(-c2c(C)c3ccc(O)cc3oc2=O)cc1	.	.	/	.	/
Cc1ccc(NC(=O)CSc2nncn2-c2ccccn2)cc1Cl	.	26	.	.	.
Oc1[nH]c2ccccc2c1N=Nc1ccccn1	.	.	.	.	/
COc1ccc(CCNC(=O)c2nnn(CC(=O)Nc3c(C)cc(C)cc3C)c2N)cc1OC	.	80	.	.	.
NC(=O)Cn1c(=O)n(C2CCCCC2)c(=O)c2c3c(sc21)CCCCC3	.	44	.	.	.
COc1ccccc1/C=C/CN1CCC(n2nccc2NC(=O)C2CC2)CC1	.	.	.	.	/
O=C(Nc1ccc(S(=O)(=O)Nc2nccs2)cc1)c1ccc(N2C(=O)c3ccccc3C2=O)cc1	.	33	.	.	.
C/C(=N\O)c1cc(Cl)ccc1O	/	.	.	/	/
O=S1(=O)N=C(Nc2ccc(S(=O)(=O)N3CCCCC3)cc2)c2ccccc21	.	47	.	.	.
N#CCC(=O)N/N=C/c1cn(Cc2ccccc2C#N)c2ccccc12	.	.	.	.	/
SMILES	SR-BI HDL uptake	dFosB act-1	CDK5 inh	SR-BI DiI-HDL act	dFosB act-2
COc1ccc(NS(=O)(=O)c2cccc(C(=O)N/N=C/c3ccc4c(c3)OCCO4)c2)cc1	.	25	.	.	.
COc1ccc2c(c1)c(=O)c(C(=O)c1ccc(F)cc1)cn2CC(=O)Nc1ccc(F)cc1	.	20	.	.	.
O=CNC1c2ccccc2CCc2ccccc21	.	.	.	.	/
COc1cc2c(cc1OC)CN(C(=O)c1cccc(S(=O)(=O)N3CCc4ccccc43)c1)CC2	.	.	.	.	/
CCCCCN(C(=O)CCC(=O)OCC(=O)Nc1cccc(CC)c1)c1c(N)n(CCCC)c(=O)[nH]c1=O	.	.	.	.	/
O=C(Nc1ccc(-c2nc3cccnc3s2)cc1)c1ccc(Br)o1	.	35	.	.	.
COc1ccc(C(=O)Nc2ccc(Oc3ncnc4sc(-c5ccccc5)cc34)cc2)cc1OC	.	.	.	.	/
COc1ccc2c(c1)c(=O)c(C(=O)c1ccc(C)cc1)cn2CC(=O)Nc1ccc(F)cc1	.	22	.	.	.
COc1ccc(-n2c(=O)c3c4c(sc3n(CC(N)=O)c2=O)CCCCC4)cc1	.	30	.	.	.
C#CCn1c(=NC(=O)c2ccc(S(=O)(=O)N3CCc4ccccc4C3)cc2)sc2cc(S(N)(=O)=O)ccc21	.	51	.	.	.
Cc1ccccc1NC(=O)c1ccc(N/N=C/c2ccccc2O)c([N+](=O)[O-])c1	.	.	.	.	/
Cc1ccc(-c2c(C(=O)N/N=C/C3CC=CCC3)nnn2-c2nonc2N)cc1 (stereo not drawn)	.	.	.	.	/
COc1cc2c(cc1OC)C(C)N(C(=O)c1cc3c(=O)oc4ccc(C)cc4c3s1)CC2 (stereo not drawn)	.	41	.	.	.
Cc1ccc(S(=O)(=O)N2CCC(C(N)=O)CC2)cc1[N+](=O)[O-]	.	.	.	.	/
CCOc1ccc(CC(=O)Nc2c(C(=O)Nc3ccccc3)oc3ccccc23)cc1OCC	.	27	.	.	.
O=C(N/N=C/c1cc(Br)c(O)c(Br)c1O)c1ccc2c(c1)OCCO2	.	.	.	.	/
O=C1CCCC2=C1C(c1cccc(O)c1)c1c(ccc3ncccc13)N2 (stereo not drawn)	.	.	.	.	/
O=C(Cn1nnc(-c2ccccc2)n1)NNC(=O)c1ccc(Br)cc1	.	36.4	.	.	.
COc1cc(OC)cc(C(=O)Nc2ccc3nc4n(c(=O)c3c2)CCCCC4)c1	.	.	.	.	/
CCOc1ccc(/C=N/NC(=O)c2nnn(-c3nonc3N)c2COc2ccc(F)cc2)cc1	.	40	.	.	.
COCc1ccc(C(=O)NC(C)c2cnn(-c3ccccc3C)c2C)o1 (stereo not drawn)	.	.	.	.	/
N=c1c(C(=O)NC2CCCCC2)cc2c(=O)n3ccccc3nc2n1CCc1ccccc1	.	.	.	.	/
O=C(Nc1ccc(-c2cc3ccccc3oc2=O)c(Cl)c1)c1cccnc1	.	84	.	.	.
Cc1ccc(S(=O)(=O)c2cn(CC(=O)Nc3ccccc3)c3ccc(F)cc3c2=O)cc1	.	30	.	.	.
Cc1c(Br)cccc1NC(=O)c1sccc1-n1cccc1	.	.	.	.	/
O=C(N/N=C/C=C/c1ccc2c(c1)OCO2)c1ccc([N+](=O)[O-])cc1	.	.	.	.	/
O=C1Cc2cc(S(=O)(=O)N3CCN(c4cccc(Cl)c4)CC3)ccc2N1	.	.	.	.	/
O=C(CCN1C(=O)/C(=C/c2ccc(F)cc2)SC1=S)NC1CCS(=O)(=O)C1 (stereo not drawn)	.	.	/	.	/
COc1ccc2c(c1)CCc1c(C(=O)Nc3ccn(Cc4ccc(C)cc4)n3)noc1-2	.	28	.	.	.
COc1cc2ccccc2cc1C(=O)N(CCN(C)C)c1nc2ccc(C)cc2s1	.	40	.	.	.
